IC50 data for one compound are collected here from paper PMC8159369 (Chemical Science, 2020).

This assay addresses HRP-labeled WGA. The assay can be described thus: Enzyme-linked lectin assay. Further details: species or system Triticum vulgaris. Conditions: inhibition of binding of HRP-labeled WGA to covalently immobilized GlcNAc. The procedure, abridged: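 ELLA in which the test compound competes with a surface-coated reference ligand for lectin binding. Dose–response curves were recorded over a concentration series. IC50 is the concentration giving 50% inhibition of lectin binding.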

As a reminder, the IC50 is the concentration at which inhibition is half-maximal. In turn, `CC(=O)N[C@@H]1[C@@H](O)[C@H](O)[C@@H](CO)O[C@H]1O` [GlcNAc, N-acetylglucosamine] yielded an IC50 of 15 mM.
